# Where a name gives a salt, the structure may show the parent alone.
# Test system: Plasmodium falciparum
# Assay: Antiplasmodial activity against Plasmodium falciparum 3D7 infected in RBCs by firefly luciferase reporter gene assay
# Assay type: functional, organism-based
# Details: not given
# Procedure, shortened: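 Sorbitol-synchronised 3D7 expressing firefly luciferase from the HRPII promoter, at 1% late-ring parasitemia and 3% hematocrit in RPMI/albumax II medium. Sixteen 2-fold dilutions from 17 μM to 0.5 nM, 48 h at 37°C under 5% O2/5% CO2/N2. Bright-Glo luminescence is normalised to untreated infected and uninfected-RBC wells. IC50 by four-parameter logistic fit.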
row,Structure (SMILES),IC50
1,CCNC(=O)N1CCN(CCCC(c2ccc(F)cc2)c2ccc(F)cc2)CC1 [AMPEROZIDE HYDROCHLORIDE],35 nM
2,CCNC(=O)N1CCN(CCCC(c2ccc(F)cc2)c2ccc(F)cc2)CC1 [AMPEROZIDE DIHYDROCHLORIDE],443 nM

# Same assay, conditions: Plasmodium falciparum, 3D7
row,Structure (SMILES),IC50
1,O=C1CCN(CCCC(c2ccc(F)cc2)c2ccc(F)cc2)CC1,5400 nM
2,CN(Cc1ccccc1)c1cc(Br)cc(Br)c1O,680 nM
3,C[C@H]1[C@H](OC(=O)CCC(=O)O)O[C@@H]2O[C@@]3(C)CC[C@H]4[C@H](C)CC[C@@H]1[C@@]24OO3 [ARTESUNATE],3.3 nM
4,O=S(=O)(c1ccccc1)N1CCN(CCCC(c2ccc(F)cc2)c2ccc(F)cc2)CC1,3000 nM
5,CCCN(CCC)[C@H]1CCc2c(F)ccc(O)c2C1,5 nM
6,Oc1ccccc1N1CCCC2CCCCC21 (configuration not stated),410 nM
7,Cc1ccnc(NS(=O)(=O)c2ccc(N)cc2)n1 [SULFAMERAZINE],6 nM
8,N=C(N)c1ccc(OCCCCCOc2ccc(C(=N)N)cc2)cc1,42 nM
9,Oc1c(Br)cccc1N1CCCCCCC1,430 nM
10,O=c1ccc2ccccc2[nH]1 [OXYQUINOLINE HEMISULFATE],1140 nM
11,C=C[C@H]1CN2CC[C@H]1C[C@@H]2[C@@H](O)c1ccnc2ccccc12 [CINCHONINE],5 nM
12,CN1CCN(CCCC(c2ccc(F)cc2)c2ccc(F)cc2)CC1,12000 nM
13,COc1ccc(CCN2CCC(Nc3nc4ccccc4n3Cc3ccc(F)cc3)CC2)cc1 [ASTEMIZOLE],254 nM
14,CC[C@H]1CN2CCc3cc(OC)c(OC)cc3[C@@H]2C[C@@H]1C[C@H]1NCCc2cc(OC)c(OC)cc21 [EMETINE DIHYDROCHLORIDE HYDRATE],1 nM
15,NCCc1c[nH]cn1 [HISTAMINE],660 nM
16,CCN(CC)CCCC(c1ccc(F)cc1)c1ccc(F)cc1,5700 nM
17,C[C@@H]1C[C@H]2[C@@H]3CCC4=CC(=O)C=C[C@]4(C)[C@@]3(Cl)[C@@H](O)C[C@]2(C)[C@@]1(OC(=O)c1ccco1)C(=O)CCl [MOMETASONE FUROATE],1510 nM
18,Fc1ccc(C(CCCN2CCOCC2)c2ccc(F)cc2)cc1,18000 nM
19,CCCN(CC1CC1)c1cc(OC)cc(Br)c1O,290 nM
20,CNC(=C[N+](=O)[O-])NCCSCc1ccc(CN(C)C)o1 [RANITIDINE HYDROCHLORIDE],> 22800 nM
21,CC[C@]1(O)C[C@H]2CN(CCc3c([nH]c4ccccc34)[C@@](C(=O)OC)(c3cc4c(cc3OC)N(C=O)[C@H]3[C@@](O)(C(=O)OC)[C@H](OC(C)=O)[C@]5(CC)C=CCN6CC[C@]43[C@@H]65)C2)C1 [VINCRISTINE],1 nM
22,Clc1ccc(CNC2CCN(Cc3ccccc3)CC2)cc1,250 nM

row,Structure (SMILES),IC50
1,O=C(Nc1ccccc1)N1CCN(CCCC(c2ccc(F)cc2)c2ccc(F)cc2)CC1,7300 nM
2,CCCCN(Cc1ccccc1)c1ccccc1O,420 nM
3,CCN(c1nc(N)c(C(=O)NC(=N)N)nc1Cl)C(C)C [5-(N-ETHYL-N-ISOPROPYL)AMILORIDE],825 nM
4,CC(C)CN(C)c1nc(N)c(C(=O)N=C(N)N)nc1Cl [5-(N-METHYL-N-ISOBUTYL)AMILORIDE],549 nM
5,CC(=O)N(C1=C(N2CCCCC2)C(=O)c2ccccc2C1=O)c1cccc(Cl)c1,4300 nM
6,Clc1cccc(CNC2CCN(Cc3ccccc3)CC2)c1,1100 nM
7,CN/C(=N\CCSCc1nc[nH]c1C)NC#N [CIMETIDINE],> 22800 nM
8,O[Si](CCCN1CCCCC1)(c1ccc(F)cc1)C1CCCCC1 (configuration not stated),4 nM
9,CNC(=C[N+](=O)[O-])NCCSCc1csc(CN(C)C)n1 [NIZATIDINE],> 22800 nM
10,CCCN(CC1CC1)c1cc(Cl)cc(Cl)c1O,330 nM
11,Fc1ccc(C(CCCN2CCCC2)c2ccc(F)cc2)cc1,12000 nM
12,CCC(=O)O[C@]1(C(=O)CCl)[C@@H](C)C[C@H]2[C@@H]3CCC4=CC(=O)C=C[C@]4(C)[C@@]3(F)[C@@H](O)C[C@@]21C [CLOBETASOL PROPIONATE],797 nM
13,C/N=C(/NC#N)NCCSCc1csc(NC(=N)N)n1 [TIOTIDINE],> 22800 nM
14,CCCN1CCC(NCC(c2ccccc2)c2ccccc2)CC1,490 nM
15,NC(N)=Nc1nc(CSCC/C(N)=N/S(N)(=O)=O)cs1 [FAMOTIDINE],> 22800 nM
16,CCCN1CCC(NC(c2ccccc2)c2ccc(Cl)cc2)CC1 (configuration not stated),1100 nM
17,Cc1cccc(C2=NN=C(c3ccc(Br)cc3)C2)c1O,4700 nM
18,C=C[C@H]1CN2CC[C@H]1C[C@@H]2[C@@H](O)c1ccnc2ccc(OC)cc12 [QUINIDINE SULFATE],56 nM
19,Fc1ccc(C(CCCN2CCCCC2)c2ccc(F)cc2)cc1,6000 nM
20,Clc1ccc(C(OCCN2CCCCC2)c2ccccc2)cc1 (configuration not stated) [CLOPERASTINE HYDROCLORIDE],4880 nM
21,CCCCCC[C@H]1C(=O)O[C@H](C)[C@H](NC(=O)c2cccc(NC=O)c2O)C(=O)O[C@@H](C)[C@@H]1OC(=O)CC(C)C [ANTIMYCIN A],2190 nM
22,Oc1c(Cl)cccc1N1CCCCCCC1,180 nM

row,Structure (SMILES),IC50
1,CC1CCCN(c2cc(Cl)cc(Cl)c2O)C1 (configuration not stated),110 nM
2,CCCc1nc2c(C)cc(-c3nc4ccccc4n3C)cc2n1Cc1ccc(-c2ccccc2C(=O)O)cc1 [TELMISARTAN],1610 nM
3,CCCCN(C)c1cc(Br)cc(Br)c1O,270 nM
4,COc1ccc(CNC2CCN(Cc3ccccc3)CC2)cc1,1300 nM
5,CCN(CC)CCNc1ccc(CO)c2sc3ccccc3c(=O)c12 [HYCANTHONE],3020 nM
6,"N/C(=N\C(=O)c1nc(Cl)c(N)nc1N)NCc1ccc(Cl)c(Cl)c1 [3',4' DICHLOROBENZAMIL]",143 nM
7,NC(=O)CCCCn1ccc(/N=C(\N)NCC(F)(F)F)n1,18000 nM
8,CC[C@]1(O)C[C@@H]2CN(CCc3c([nH]c4ccccc34)[C@@](C(=O)OC)(c3cc4c(cc3OC)N(C)[C@H]3[C@@](O)(C(=O)OC)[C@H](OC(C)=O)[C@]5(CC)C=CCN6CC[C@]43[C@@H]65)C2)C1 [VINBLASTINE],2 nM
9,CC1CCCN(c2cccc(Br)c2O)C1 (configuration not stated),130 nM
10,CCN(CC)CCCC(C)Nc1c2ccc(Cl)cc2nc2ccc(OC)cc12 (configuration not stated) [QUINACRINE DIHYDROCHLORIDE],1 nM
11,CC(C)C[C@@H]1NC(=O)[C@H](CCCN)NC(=O)[C@H](C(C)C)NC(=O)[C@H](Cc2ccc(O)cc2)N[C@@H](CCC(=O)O)C(=O)N[C@@H](CC(N)=O)C(=O)[C@@H](Cc2ccccc2)NC(=O)[C@H](Cc2ccccc2)NC(=O)[C@@H]2CCCN2C(=O)[C@@H](Cc2ccccc2)NC1=O [TYROTHRICIN],0.05 nM
12,CN(CCc1ccccc1)c1cc(Br)cc(Br)c1O,36 nM
13,CCCCOc1ccc(CC(=O)NO)cc1 [BUFEXAMAC],2770 nM
14,C=C[C@H]1CN2CC[C@H]1C[C@H]2[C@H](O)c1ccnc2ccc(OC)cc12 [QUININE SULFATE],280 nM
15,N#CN/C(=N\CCNC(=O)c1ccc(N)cc1)NCCCOc1cccc(CN2CCCCC2)c1 [AMINOPOTENTIDINE],14700 nM
16,CC(=O)N(C1=C(N2CCCCC2)C(=O)c2ccccc2C1=O)C1CCCCC1,5400 nM
17,N/C(=N\C(=O)c1nc(Cl)c(N)nc1N)NCc1ccccc1 [BENZAMIL HYDROCHLORIDE],217 nM
18,Fc1ccc(C(CCCN2CCNCC2)c2ccc(F)cc2)cc1,4500 nM
19,COc1ccc(O)c(N2CCCCC2)c1,790 nM
20,Oc1c(Cl)cccc1C1=NN=C(c2ccc(Cl)cc2)C1,15000 nM
21,CCCN(CC1CC1)c1cc(Br)cc(Br)c1O,710 nM

# Reference: ChEMBL document CHEMBL1671701, “Discovery of potent small-molecule inhibitors of multidrug-resistant Plasmodium falciparum using a novel miniaturized high-throughput luciferase-based assay” (Antimicrob Agents Chemother, 2010)
